Assay outcomes (PubChem BioAssay)
NR1D1 modulator: modulators of Rev-erb alpha DNA binding, primary screen, biochemical, FITC-DNA, fluorescence polarization, uHTS; 0.79% of 370,000 active; Rev-erbα–FITC-DNA binding, 90 min; AID 1259318, 2017; activity, % at 10 µM;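 active = activity above about 14%, limit read from the data; passing the limit was not always enough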
Target sequence (P20393 whole entry, looked up): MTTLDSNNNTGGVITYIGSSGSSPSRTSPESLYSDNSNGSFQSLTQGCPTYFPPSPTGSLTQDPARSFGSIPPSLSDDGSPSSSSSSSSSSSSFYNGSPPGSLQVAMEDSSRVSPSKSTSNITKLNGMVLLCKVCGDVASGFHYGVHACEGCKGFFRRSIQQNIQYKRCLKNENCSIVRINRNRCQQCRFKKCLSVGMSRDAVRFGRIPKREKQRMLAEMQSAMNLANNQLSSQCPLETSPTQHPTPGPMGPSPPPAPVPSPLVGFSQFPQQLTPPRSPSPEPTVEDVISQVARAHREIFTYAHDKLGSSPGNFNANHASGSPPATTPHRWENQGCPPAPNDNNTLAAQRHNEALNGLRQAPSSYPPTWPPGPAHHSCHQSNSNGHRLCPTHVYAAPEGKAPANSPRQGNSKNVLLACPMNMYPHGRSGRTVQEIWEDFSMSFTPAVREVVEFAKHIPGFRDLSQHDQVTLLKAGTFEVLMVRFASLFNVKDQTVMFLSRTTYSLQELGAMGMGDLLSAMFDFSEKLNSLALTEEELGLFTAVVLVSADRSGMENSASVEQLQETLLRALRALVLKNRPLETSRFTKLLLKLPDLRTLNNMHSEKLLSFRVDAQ
NR2E3 ag-1: NR2E3 agonists in two-hybrid cells, primary screen, cell-based, luminescence, CHO-S, Gal4-NCOR/VP16-NR2E3 | Photoreceptor-specific nuclear receptor (Homo sapiens), Q9Y5X4 | luciferase | inhibition of corepressor binding, % at 3.98 µM | 0.35% of 360,000 active | AID 602229, 2012;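 active = inhibition above the mean of all tested compounds plus 3 SD, cut at about 70% in these data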;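 note: higher means lower luciferase signal from less NR2E3 corepressor binding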
NR2E3 ag-2: inhibitors of NR2E3-RetCOR corepressor binding, primary screen, NR2E3 agonist project, biochemical, TR-FRET, GST-NR2E3, biotin-RetCOR; 0.12% of 320,000 active; 1536-well; inhibition of corepressor binding, % at 4.78 µM; Photoreceptor-specific nuclear receptor (Homo sapiens), Q9Y5X4; AID 2300, 2010;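 active = percent inhibition above the cutoff of mean plus 3 SD of all tested compounds, set per screening campaign, cut at about 20% in these data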
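System: GST-NR2E3 and biotin-RetCOR proteins; probe or stimulus: 7 nM biotin-RetCOR; doses: compound at 4.8 µM, single dose; schedule: Compound–protein incubation for 5 h at 4 °C; detection: time-resolved FRET; read-out: percent inhibition; controls: biotin wells as high control, 0.6% DMSO wells as low control; format: 1536-well plates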
PG9 Ab binder: binders of HIV-1 gp120 antibody PG9, primary screen, biochemical, TR-FRET; TR-FRET gp120-PG9 antibody binding; HIV-1 gp120 / PG9 antibody interaction; inhibition, % at 6.7 µM; 0.43% of 360,000 active; in the data active = inhibition above about 8.5%
NR2E3 ag confirm: NR2E3 agonists, confirmation, biochemical, TR-FRET | shares compounds with NR2E3 ag-2 | cell-free NR2E3 corepressor release, 5 h | activation (reported as inhibition), % at 3.98 µM | 39% of 360 active; in the data active = activation above about 20%
PPARg-NCOR2 ag: agonists of PPARg-NCOR2 corepressor interaction, counter-screen for NR2E3 agonist project, biochemical, TR-FRET; shares compounds with NR2E3 ag-2; TR-FRET PPARg-NCOR2 coregulator interaction; inhibition, % at 3.98 µM; 45% of 360 active; AID 504787, 2011; in the data active = inhibition above about 20%
PG9 bind confirm: binders of anti-gp120 antibody PG9, confirmation, biochemical, TR-FRET; shares compounds with PG9 Ab binder; 90% of 1,500 active; TR-FRET PG9 antibody binding; inhibition, % at 6.7 µM; in the data active = inhibition above about 9%
PGV04 counter: binders of control antibody PGV04, counter-screen for PG9 antibody binder project, biochemical, TR-FRET, distinct HIV envelope site | shares compounds with PG9 Ab binder | TR-FRET PGV04 antibody-gp120 binding | inhibition, % at 6.7 µM | 95% of 1,500 active; in the data active = inhibition above about 9.5%
Rev-erbA confirm: modulators of Rev-erb alpha DNA binding, confirmation, biochemical, FITC-DNA, fluorescence polarization, single point; shares compounds with NR1D1 modulator; 90 min; activation, % at 25 µM; 61% of 3,000 active; AID 1259319, 2017;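 active = activation at or above a set limit, or at least 3 SD above the negative control mean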
RORg DNA counter: modulation of RORgamma DNA binding, dose response, counter-screen for Rev-erb alpha modulator project, biochemical, fluorescence polarization, FITC-DNA; shares compounds with NR1D1 modulator; purified RORgamma protein-FITC-DNA binding; IC50, µM; 8% of 910 active; AID 1259320, 2017;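 active = Compounds whose fitted half-maximal concentration for disrupting protein-DNA binding is below 10 micromolar; the record names Rev-erb in its text, so the target is in doubt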
Large screens that a line does not name were inactive (follow-up assays come after a bar, where shown). Hits are enriched below; roughly 1.4% of the tested compounds scored in any of these assays.

COC(=O)CC1C(=O)NCCN1C(=S)NC(=O)CCc1ccccc1 (centres undefined)	none
CCc1cc2cc3c(cc2nc1SCC(=O)Nc1cc(C)on1)OCO3	NR1D1 modulator 211.1, NR2E3 ag-2 22.7, PG9 Ab binder 21.1 | NR2E3 ag confirm 50.9 | PPARg-NCOR2 ag 62.3 | PG9 bind confirm 46.2 | PGV04 counter 65.9 | Rev-erbA confirm 158.1 | RORg DNA counter inactive
Cc1sc2nc(SCC(=O)NCc3ccco3)n(Cc3ccccc3)c(=O)c2c1C	NR1D1 modulator 37.2, NR2E3 ag-2 37.7, PG9 Ab binder 20.0 | NR2E3 ag confirm inactive | PPARg-NCOR2 ag inactive | PG9 bind confirm 13.7 | PGV04 counter 19.8 | Rev-erbA confirm 30.6
O=C(CCCn1c(=S)[nH]c2cc3c(cc2c1=O)OCO3)NCc1cccc(Cl)c1	NR1D1 modulator 48.4, NR2E3 ag-2 27.8, PG9 Ab binder 17.4 | NR2E3 ag confirm inactive | PPARg-NCOR2 ag 21.5 | PG9 bind confirm 13.1 | PGV04 counter 22.6 | Rev-erbA confirm 29.9 | RORg DNA counter inactive
C=CCn1c(-c2cc3c(s2)CCC(CC)C3)n[nH]c1=S (centres undefined)	none
COc1ccc(/C=N\NC(=S)SCN2C(=O)C3CCC(C)(C2=O)C3(C)C)cc1 (centres undefined)	none
CCCCCn1c(SCC#N)nc2cc(C(=O)NCC3CCCO3)ccc2c1=O (centres undefined)	NR1D1 modulator 70.6, NR2E3 ag-2 21.6, PG9 Ab binder 68.0 | NR2E3 ag confirm inactive | PPARg-NCOR2 ag inactive | Rev-erbA confirm 37.8
O=C(CSc1nc(Cc2ccccc2)nc2ccccc12)Nc1ccc2c(c1)OCCO2	NR1D1 modulator 33.5, NR2E3 ag-2 27.6 | NR2E3 ag confirm inactive | PPARg-NCOR2 ag inactive | Rev-erbA confirm 27.0
O=C(COc1ccccc1)Nc1c2c(nn1-c1ccc(F)cc1)CS(=O)C2 (centres undefined)	none (no result: NR2E3 ag-2)
COc1cc2oc(=O)cc(CN3CCCCCCC3)c2cc1Cl	none (no result: NR2E3 ag-2)
Cc1cc2cc3c(cc2nc1SCC(=O)N1CCCC1)OCCO3	none (no result: NR2E3 ag-2)
C=CCSc1nnc2c(n1)[nH]c1c(C)cccc12	none (no result: NR1D1 modulator)
COc1ccc2nc(C)cc(SCC(=O)Nc3c(C)cc(C)cc3C)c2c1	NR1D1 modulator 412.4, NR2E3 ag-2 35.9 | NR2E3 ag confirm inactive | PPARg-NCOR2 ag inactive | Rev-erbA confirm 19.1
